Results as given in the EternaBench riboswitch data.

Key:
[1] = system: MS2 coat protein; assay: apparent Kd, MS2 coat protein; higher = weaker binding; RNA-MaP array; theophylline 2 mM where present
In short: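 Binding was read on Illumina sequencing-chip clusters where stalled E. coli RNA polymerase had transcribed each design. A titration of SNAP-549-labelled MS2 coat protein began at 0.7 or 1.5 nM and doubled to 3 µM, once without ligand and once with constant ligand, in 100 mM Tris-HCl pH 7.5, 80 mM KCl, 4 mM MgCl2, BSA, DTT, yeast tRNA and Tween-20. The apparent Kd is the median of filtered per-cluster binding-curve fits, based on green signal normalised to red-channel RNA signal and control-cluster median Fmax.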

[2] = system: MS2 coat protein; assay: apparent Kd, MS2 coat protein; higher = weaker binding; RNA-MaP array
In short: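 RNA designs were transcribed from sequenced DNA templates on an Illumina sequencing chip and then incubated at room temperature with fluorescently labeled MS2 coat protein at 1.5 nM to 3 μM, with or without input ligand, in Tris-HCl pH 7.5 buffer containing KCl, MgCl2, BSA, DTT, tRNA and Tween20. Incubation lasted 0.8–1.5 h at the lowest protein concentrations and 10–20 min at the highest. Apparent Kd is the median of binding-curve fits made for each cluster. Designs measured on fewer than 10 clusters were excluded.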

[3] = designed as: OFF switch for theophylline, no ligand
[4] = ligand present: theophylline, designed as: OFF switch for theophylline
[5] = designed as: ON switch for theophylline, no ligand
[6] = ligand present: theophylline, designed as: ON switch for theophylline
[7] = designed as: OFF switch for tryptophan, no ligand
[8] = ligand present: tryptophan, designed as: OFF switch for tryptophan
[9] = designed as: OFF switch for flavin mononucleotide, no ligand
[10] = ligand present: flavin mononucleotide, designed as: OFF switch for flavin mononucleotide

Sequence | apparent Kd [1, 3] | apparent Kd [1, 4] | apparent Kd [1, 5] | apparent Kd [1, 6] | further results
AAACUGGGUGUAAAAUAAAUAAUCACUGAUACCAGACUAUGAGAUGUCCCUUGGCAGCAGAAACAUGAGGAUCACCCAUGUAAUA | 17.9 nM | 21.2 nM | – | – | –
AAAUAAAUAACUGAUACCAGUGUACUGACAUGAGGAUCACCCAUGUUGGGUUUUGUUGUACACCCUUGGCAGCAGAAAUAUAAAA | 35.3 nM | 73 nM | – | – | –
AACAAUGCACAUGAGGAUCACCCAUGUGAUACCAGCCGCAACAUAGGCCCUUGGCAGCAUGUGGGUAUAGAACGAUUUGGCUGAA | 45.9 nM | 78.3 nM | – | – | –
AAGGUGAUCCCAGAUACCAGCUCAACAUGAGGAUCACCCAUGUACGGGACGAAAGUCCCGGGCCCUUGGCAGCUGGGUUGCCAAG | – | – | 193 nM | 123 nM | –
AAUAACAUGAGGAUCACCCAUGUAAAAGAUACCAGAGUGAUGAUCCUCCCUUGGCAGCUUAAUAACGCUAUUGAUUACAAUAGCG | – | – | 46.4 nM | 108 nM | –
AAUAACAUGAGGAUCACCCAUGUAAAAGAUACCAGAUGCAUGAUGAUCCCUUGGCAGCUUAAAACGCGAUUGAUUACAAUCGCGA | – | – | 33.3 nM | 107 nM | –
AAUAAUCUAGGUGAUACCAGCUCAACAUGAGGAUCACCCAUGUACUCAUGUAGAGUUGAGAGCCCUUGGCAGCACCUAGAUAAUA | – | – | 553 nM | 74.9 nM | –
AAUUUGUCGGGUGAUACCAGCCUCGGCGCAUCUCGCGCUGAACAUGAGGAUCACCCAUGUGGCCCUUGGCAGCACAUGACAAAUC | – | – | 554 nM | 37.3 nM | –
ACAUGAGGAUCACCCAUGUAGUGGCACGAUACCAGCUGAUCCCGUGGCCCUUGGCAGCGUCCGGUGUGGUGCGCCGGGUUGGAGC | – | – | 49.1 nM | 61.7 nM | –
ACAUGAGGAUCACCCAUGUCAAGGCACGAUACCAGCUGAUCCGGUGGCCCUUGGCAGCGUCACGUUUGGUCCCGCGGAUGACACG | – | – | 64.7 nM | 108 nM | –
ACAUGAGGAUCACCCAUGUCACGGCACGAUACCAGCUGAUGCGGUGGCCCUUGGCAGCGUGACGUUUGGUCCCGCGGAUGACACG | – | – | 200 nM | 117 nM | –
ACAUGAGGAUCACCCAUGUCUGCCACUGAUACCAGCGGAAGCCCACGCCCUUGGCAGCAGAACAUGAGGAUCACCCAUGUAGGCU | – | – | 232 nM | 198 nM | –
ACAUGAGGAUCACCCAUGUCUGCCUCGGAUACCAGCGGAAGAAAACGCCCUUGGCAGCCGAACAUGAGGAUCACCCAUGUAGGCU | – | – | 48.2 nM | 56.8 nM | –
ACAUGAGGAUCACCCAUGUUCCUCAUUGAUACCAGUGAAUUUAGACGCCCUUGGCAGCGAGUUUUUUUAGAAGAAGUUUUUUUUU | 782 nM | 1070 nM | – | – | –
ACAUGAGGAUCACCCAUGUUCCUCGCCGAUACCAGUGAAGAAGAACGCCCUUGGCAGCGGAAAGAAUAUUUUGGAGAUGAGAUAU | 204 nM | 270 nM | – | – | –
ACAUGAGGAUGGGAUACCAGAUACAUGAGGAUCACCCAUACAUGAGGAUCACCCAUGUCCGUCCCUUGGCAGCCCAACAUGAGGA | 169 nM | 506 nM | – | – | –
ACAUUAGUUGGCGAUACCAGCUAUAGGCCUUCUGGGCGACAUGAGGAUCACCCAUGUGAUGGCCCUUGGCAGCGCUGAUUGAUGU | – | – | 151 nM | 41.4 nM | –
ACCUCACUCUCUGAUACCAGCUAACAACAUGAGGAUCACCCAUGUCAGACUUGUAUUGAUAGCCCUUGGCAGCAGAGGUAACUGC | 16.2 nM | 31.3 nM | – | – | –
ACGUCCGGAUUAAUCGUGGGCAUGGUCGAUACCAGUAUUUUAAUCUACCCUUGGCAGCGACAUGAGGAUCACCCAUGUGCGAUGA | 16.7 nM | 30.9 nM | – | – | –
ACUAGUUGUGCAGAUACCAGACAUGAGGAUCACCCAUGUUUGGGAUCUUCGGAUCUUCCUGUCCCUUGGCAGCUGUACAUCUAGA | 85 nM | 22.5 nM | – | – | –
ACUCUGUCGGGUGAUACCAGCCUCGGCACAUCUCGCGCCGAACAUGAGGAUCACCCAUGUGGCCCUUGGCAGCACAUGACAAAUC | – | – | 328 nM | 83.1 nM | –
AGAUUACAUGUUUUAAUACGGAAAACUGAUACCAGUGUAUCUAUUCACCCUUGGCAGCAGCAACAUGAGGAUCACCCAUGUAUUA | – | – | 19.2 nM | 19.2 nM | –
AGCAUGUUAGCAGAUACCAGACGUUUUAUGAUCCAUGUAACAUGAGGAUCACCCAUGUAAGUCCCUUGGCAGCUGAAAUAAUGCA | – | – | 155 nM | 301 nM | –
AGCGAGAUCCGUGAUACCAGCUACAUGAGGAUCACCCAUGUGAGCGCGAAAGUGCUGUGUAGCCCUUGGCAGCACAGUGGAUCUC | 10 nM | 43.2 nM | – | – | –
AGCGAUAUGCAUGAUACCAGCUACAUGAGGAUCACCCAUGUACGUCAGUAAUGACUGUGUAGCCCUUGGCAGCAUAGAGCAUGUA | 25.5 nM | 33 nM | – | – | –

Sequence | apparent Kd [1, 3] | apparent Kd [1, 4] | apparent Kd [1, 5] | apparent Kd [1, 6] | further results
AGCGAUAUGCAUGAUACCAGCUACAUGAGGAUCACCCAUGUGCGUCAGAAAUGACUGUGUAGCCCUUGGCAGCAUAGAGCAUGUA | 37.4 nM | 73.6 nM | – | – | –
AGCGGAACGGAAGGGUCCCGAAAUUGUGAUACCAGCCUUGAAUCCGGCCCUUGGCAGCACAUGAGGAUCACCCAUGUACUGCGGU | 13 nM | 45 nM | – | – | –
AGUACUCGAACGGAUACCAGCCGGACAUGAGGAUCACCCAUGUCCUACCAUGUCUCGGUUGGCCCUUGGCAGCCGUUCGUGUACA | – | – | 83.4 nM | 234 nM | –
AGUGUUAUAACUGAUACCAGACUUUUGCUUAUACAUGAGGAUCACCCAUGUAAAAUGGUUGUCCCUUGGCAGCAGAAGUUACACA | – | – | 69.1 nM | 327 nM | –
AUAGUCUAGAGUGAUACCAGACUACAUGAGGAUCACCCAUGUAUCUUUUGGUUAUCAUGUGUCCCUUGGCAGCACGCAUGUAUAG | 10.1 nM | 24.5 nM | – | – | –
AUAUGAUCAUAGGAUACCAGAAAUGGUAUUCCUUUAUUUCUUACAUGAGGAUCACCCAUGUUCCCUUGGCAGCUUAUGAUCAUAU | 126 nM | 115 nM | – | – | –
AUAUGAUCAUGUGAUACCAGAAAUGGUAUUCCUCGCUGGAUUACAUGAGGAUCACCCAUGUUCCCUUGGCAGCAUAUGAUCAUAU | 21.4 nM | 269 nM | – | – | –
AUCGUACCUGAUGAUACCAGCAAGUGAUCAUAACAUGAGGAUCACCCAUGUAAUCAGUGAUGCCCUUGGCAGCAUAGUCGAUACA | – | – | 164 nM | 99.8 nM | –
AUCGUACCUGGUGAUACCAGCAAGUGAUUAUAACAUGAGGAUCACCCAUGUAAUCAGUGAUGCCCUUGGCAGCAUAAUCGGUACA | – | – | 26.3 nM | 21.3 nM | –
AUGUCGUUGAAUAUAGCGGCUUGGUGUGAUACCAGAAUGAUCUAAUUCCCUUGGCAGCAUUACAUGAGGAUCACCCAUGUUUAGG | – | – | 25.2 nM | 29.2 nM | –
AUUCAUAAUUGGGUAAAUGGAUAGAGUGAUACCAGUCAUAUACAUGACCCUUGGCAGCACAAGGACAUGAGGAUCACCCAUGUCA | – | – | 24.2 nM | 16.3 nM | –
CAGAGCUACCGGGAUACCAGAAAUGGUAUUCCUUAAUUUCUUACAUGAGGAUCACCCAUGUUCCCUUGGCAGCUUGGUAGCUCUG | 86.4 nM | 385 nM | – | – | –
CAGCACAUGAGGAUCACCCAUGUGAGGGAUACCAGCUCAGGCGUGGGCCCUUGGCAGCUCUCUGGCUGACGAAAGUCAGCCUGUG | – | – | 13.2 nM | 16.7 nM | –
CAUACUUUAGUAUGUUAUGUGGACAGUGAUACCAGAUACGAAAGUAUCCCUUGGCAGCACAACAUGAGGAUCACCCAUGUAUUUU | – | – | 23 nM | 13.6 nM | –
CAUGGGUGGGUGCUGCCACCCAUUGGUGAUACCAGCAUCGAAAGAUGCCCUUGGCAGCACCAACAUGAGGAUCACCCAUGUAAUA | – | – | 118 nM | 320 nM | –
CCUGCGUUUCUUUUCUUUCGCAGGAAUGAUACCAGUAGGGAAACCUACCCUUGGCAGCAUGGGACAUGAGGAUCACCCAUGUUAU | – | – | 350 nM | 55.1 nM | –
CGAACAAAACUAAAUAAACAACUGGGUGAUACCAGUACAUGUGCGUACCCUUGGCAGCAUCCGGCCACAUGAGGAUCACCCAUGU | – | – | 64.7 nM | 119 nM | –
UGUACCUGUAUCUGGUCCAUAGUAUAACCUCGAGGACCGGUACGGCCGCCACUCGUCGGACCACAUGAGGAUCACCCAUGUACCG | – | – | – | – | apparent Kd [2, 7]: 11.6 nM; apparent Kd [2, 8]: 12.7 nM
UGUAGACAUGAGGAUCACCCAUGUGCAACUGCAACAGGAUAUAGGGAGCGAUAGGAACGCCUAGAAGGGUUGAUCU | – | – | – | – | apparent Kd ([2]; designed as: ON switch for flavin mononucleotide, no ligand): 28.2 nM; apparent Kd ([2]; ligand present: flavin mononucleotide, designed as: ON switch for flavin mononucleotide): 24.6 nM
UGUGGGUCCGAAGAUACCAGCCAGCACAGCAUGUGUUUAAACAUGAGGAUCACCCAUGUCGGCCCUUGGCAGCUUGGUUUGGACG | – | – | – | – | apparent Kd [2, 3]: 15.5 nM; apparent Kd [2, 4]: 12.1 nM
UUAGCACAUGAGGAUCACCCAUGUCUCGAUACCAGAUAAGUUCCGAUCCCUUGGCAGCGACAAGCUUGCAAACUGCGACUAUUCU | – | – | – | – | apparent Kd [2, 5]: 24.7 nM; apparent Kd [2, 6]: 25 nM
UUCUUUGACGAGAAGGUCUCAACAUGAGGAUCACCCAUGUGAAUUAAUGGAACCAGGCCUGUUUAGAAGGAUAUCGCGGGAGUU | – | – | – | – | apparent Kd [2, 9]: 10.9 nM; apparent Kd [2, 10]: 13.8 nM
UUGAUUACCCAAGCGUGAUGGUCCUAGGAACGAGGACCGGUACGGCCGCCACUCGCAAGCAAACAUGAGGAUCACCCAUGUUUAU | – | – | – | – | apparent Kd [2, 7]: 13.1 nM; apparent Kd [2, 8]: 23 nM
UUUACACACUCAGGAUAUGAAUUCAAUUUAUCGGGCCGCUAACAUGAGGAUCACCCAUGUAACAUUCAGAAGGGAGAAGAGCCA | – | – | – | – | apparent Kd [2, 9]: 17.5 nM; apparent Kd [2, 10]: 13.7 nM
UUUCAAGUAUCGGCCGCCACUCUAGUUGGUUGUUCAAUCCGAUUACAUGAGGAUCACCCAUGUCUGAGGACCGGGAUAAAGUAAU | – | – | – | – | apparent Kd ([2]; designed as: ON switch for tryptophan, no ligand): 26.1 nM; apparent Kd ([2]; ligand present: tryptophan, designed as: ON switch for tryptophan): 31.8 nM
